One series concerns the target Tubulin (Bos taurus, UniProt Q6B856+Q862L2+Q862F3). Nature of the series: Inhibition of bovine brain tubulin preincubated for 20 mins by turbidimetry.
For the next series, the system named is A549. Nature of the series: Antiproliferative activity against human A549 cells after 24 to 48 hrs by CKK8 assay. It is filed as functional, cell-based. An outline of the steps:
(§1)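 CCK-8 assay. 1–5 × 10³ cells per well grown at 37 °C for 12 h, then exposed to rising compound concentrations in 10% FBS for 24 or 48 h. CCK-8 dye added and incubated 1–2 h at 37 °C, […]. Percent inhibition or IC50 taken relative to DMSO-treated control wells.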

In another series the test system is U-251. Nature of the series: Antiproliferative activity against human U251 cells after 24 to 48 hrs by CKK8 assay. It is filed as functional, cell-based. An outline of the steps: as §1
Series [1] in a line: Cytotoxicity against human macrophages assessed as reduction in cell viability after 24 hrs by MTT assay. It is filed as cell-based, Macrophage. An outline of the steps:
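Human macrophages at 5*10⁵ cells per well treated with a range of compound concentrations for 24 h at 37 °C, 5% CO₂. MTT (4 mg/mL) added and left 4 h, then centrifugation at 1200 rcf for 5 min and formazan dissolved in DMSO. Absorbance read at 570 nm. Triplicate wells, assay run three times, mean CC50 (50% viability loss) ± SD reported.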

The test system of another series is HeLa. Nature of the series: Antiproliferative activity against human HeLa cells after 24 to 48 hrs by CKK8 assay. The class given is functional, cell-based. An outline of the steps: as §1

Each structure is given as a SMILES string.

For `O=C(OCCn1c([N+](=O)[O-])cnc1/C=C/c1ccc(Cl)cc1)c1c[nH]c2ccccc12`, the IC50 amounted to 98.8 µM against Tubulin, 4.51 µM in the series on A549, 3.23 µM with U-251 and 3.77 µM with HeLa. In addition, the CC50 at 24 h in series [1] was determined as 104 µM.
With `O=C(OCCn1c([N+](=O)[O-])cnc1/C=C/c1ccccc1Cl)c1c[nH]c2ccccc12`, the IC50 on Tubulin was 71.2 µM; in the series on A549, 4.24 µM; with U-251 it was 2.98 µM; in the series with HeLa, 3.1 µM. The CC50 at 24 h in series [1] worked out at 132 µM.
With `O=C(OCCn1c([N+](=O)[O-])cnc1/C=C/c1cccc(Cl)c1)c1c[nH]c2ccccc12`, the IC50 on Tubulin came to 103 µM; in the series on A549, 5.02 µM; with U-251, 4.08 µM; in the series on HeLa it was 4.21 µM. Also, the CC50 at 24 h in series [1] is 156 µM.
`O=C(OCCn1c([N+](=O)[O-])cnc1/C=C\c1ccccc1Br)c1c[nH]c2ccccc12`: the IC50 at Tubulin was 112.2 µM; in the series with A549 it was 5.11 µM; in the series on U-251 it was 3.09 µM; in the series on HeLa, 4.12 µM. The CC50 at 24 h in series [1] was found to be 145 µM.
For `O=C(OCCn1c([N+](=O)[O-])cnc1/C=C\c1cccc(Br)c1)c1c[nH]c2ccccc12`, the IC50 against Tubulin is 162 µM; in the series with A549 it was 6.03 µM; with U-251, 3.87 µM; with HeLa, 4.81 µM. Further, the CC50 at 24 h in series [1] is 164 µM.
With `O=C(OCCn1c([N+](=O)[O-])cnc1/C=C\c1ccc(Br)cc1)c1c[nH]c2ccccc12`, the IC50 at Tubulin is 123.3 µM; in the series on A549, 5.55 µM; in the series with U-251, 3.89 µM; in the series with HeLa, 4.8 µM. The CC50 at 24 h in series [1] came to 98 µM.
With `O=C(OCCn1c([N+](=O)[O-])cnc1/C=C\c1ccccc1[N+](=O)[O-])c1c[nH]c2ccccc12`, the IC50 at Tubulin came out at 6.3 µM; in the series with A549, 2.12 µM; in the series with U-251, 1.11 µM; with HeLa it was 1.24 µM. For the same compound, in series [1], the CC50 at 24 h was determined as 109 µM.
Regarding `O=C(OCCn1c([N+](=O)[O-])cnc1/C=C\c1cccc([N+](=O)[O-])c1)c1c[nH]c2ccccc12`, the 50% inhibitory concentration (IC50) against Tubulin was 19.5 µM; in the series on A549 it was 2.86 µM; in the series with U-251 it was 2.81 µM; with HeLa it was 2.01 µM. The CC50 at 24 h in series [1] came to 123 µM.
`O=C(OCCn1c([N+](=O)[O-])cnc1/C=C\c1ccc([N+](=O)[O-])cc1)c1c[nH]c2ccccc12`: the IC50 against Tubulin amounted to 6.9 µM; in the series on A549, 2.01 µM; in the series with U-251, 2.03 µM; in the series with HeLa, 1.79 µM. Also, the CC50 at 24 h in series [1] is 200 µM.
`Cc1ccccc1/C=C\c1ncc([N+](=O)[O-])n1CCOC(=O)c1c[nH]c2ccccc12`: the IC50 was determined as 67.2 µM at Tubulin, 4.02 µM with A549, 2.79 µM in the series with U-251 and 4.43 µM with HeLa. Also, the CC50 at 24 h in series [1] turned out to be 202 µM.
With `Cc1cccc(/C=C\c2ncc([N+](=O)[O-])n2CCOC(=O)c2c[nH]c3ccccc23)c1`, the IC50 against Tubulin is 75.3 µM; in the series with A549 it was 4.32 µM; in the series on U-251, 3.02 µM; in the series with HeLa, 3.77 µM. The CC50 at 24 h in series [1] is 154 µM.
On to `Cc1ccc(/C=C\c2ncc([N+](=O)[O-])n2CCOC(=O)c2c[nH]c3ccccc23)cc1`, for which the IC50 at Tubulin was determined as 45.2 µM; in the series with A549, 3.88 µM; in the series on U-251 it was 3.11 µM; with HeLa it was 2.28 µM. The CC50 at 24 h in series [1] turned out to be 123 µM.
`COc1ccccc1/C=C\c1ncc([N+](=O)[O-])n1CCOC(=O)c1c[nH]c2ccccc12`: the IC50 turned out to be 21.4 µM on Tubulin, 3.11 µM in the series with A549, 4.09 µM in the series on U-251 and 3.23 µM in the series on HeLa. The CC50 at 24 h in series [1] amounted to 77 µM.
For the compound `COc1cccc(/C=C\c2ncc([N+](=O)[O-])n2CCOC(=O)c2c[nH]c3ccccc23)c1`, the IC50 worked out at 67.7 µM against Tubulin, 4.09 µM with A549, 2.76 µM with U-251 and 4.01 µM in the series on HeLa. Also, the CC50 at 24 h in series [1] came to 89 µM.
`COc1ccc(/C=C\c2ncc([N+](=O)[O-])n2CCOC(=O)c2c[nH]c3ccccc23)cc1`: the IC50 against Tubulin was found to be 50.3 µM; in the series with A549 it was 3.97 µM; in the series with U-251 it was 3.07 µM; in the series on HeLa, 3.88 µM. Moreover, the cytotoxic concentration (CC50) at 24 h in series [1] is 106 µM.
For the compound `O=C(OCCn1c([N+](=O)[O-])cnc1/C=C\c1ccc(Cl)cc1Cl)c1c[nH]c2ccccc12`, the IC50 is 2.4 µM on Tubulin, 2 µM in the series with A549, 0.87 µM in the series on U-251 and 1.05 µM in the series with HeLa. In addition, in series [1], the CC50 at 24 h was found to be 287 µM.
With `O=C(OCCn1c([N+](=O)[O-])cnc1/C=C\c1cccc2ccccc12)c1c[nH]c2ccccc12`, the IC50 against Tubulin was 186.5 µM; in the series with A549 it was 7.02 µM; in the series with U-251 it was 12.8 µM; in the series with HeLa it was 10.1 µM. Also, the CC50 at 24 h in series [1] came to 158 µM.
Regarding `O=C(OCCn1c([N+](=O)[O-])cnc1/C=C\c1ccccc1)c1c[nH]c2ccccc12`, the IC50 was found to be 204.1 µM against Tubulin, 8.43 µM in the series on A549, 16.9 µM in the series with U-251 and 13.6 µM in the series with HeLa. Besides, the CC50 at 24 h in series [1] is 105 µM.
Consider `COc1ccc(/C=C\c2cc(OC)c(OC)c(OC)c2)cc1O` [COMBRETASTATIN A4], for which the IC50 in the series on A549 was 2.79 µM; with U-251 it was 0.54 µM; in the series on HeLa, 1.44 µM.

The values are drawn from ChEMBL document CHEMBL3352236, “Discovery and molecular modeling of novel 1-indolyl acetate--5-nitroimidazole targeting tubulin polymerization as antiproliferative agents” (Eur J Med Chem, 2014).
